According to ChEMBL document CHEMBL3763088, “Design, synthesis, and biological evaluation of water-soluble amino acid prodrug conjugates derived from combretastatin, dihydronaphthalene, and benzosuberene-based parent vascular disrupting agents” (Bioorg Med Chem, 2016):

Legend:
NCI-H460 [1] = test: Cytotoxicity against human NCI-H460 cells assessed as growth inhibition after 48 hrs by SRB assay; type: functional
How it was run: (§1)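 Cells kept at 37 °C, 5% CO2, up to passage 15. Plated at 7500 cells/well in DMEM with 5% FBS and 1% gentamycin, grown 24 h, then given 10-fold serial dilutions for 48 h. Fixed with 10% TCA (final), SRB-stained, read at 540 nm, normalized at 630 nm. GI50 is the concentration halving net protein staining versus controls, taken from optical density data.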

Tubulin (Bos taurus) [2] = biological target: T1, Tubulin (Bos taurus) (UniProt Q6B856+Q862L2+Q862F3); test: Displacement of [3H]colchicine from bovine brain tubulin at 1 uM after 10 mins by scintillation counting analysis
How it was run: (§2)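 1.0 μM tubulin with 5.0 μM [3H]colchicine and inhibitor at 1.0 or 5.0 μM. Buffer: 5% DMSO, 1.0 M monosodium glutamate pH 6.6, 0.5 mg/mL BSA, 0.1 M glucose-1-phosphate, 1.0 mM MgCl2, 1.0 mM GTP. Incubated 10 min at 37 °C, stopped with ice-cold water, collected on DEAE-cellulose filters and scintillation counted. Corrected for filter binding without tubulin; % inhibition against no-inhibitor controls.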

[3] = Cytotoxicity against human DU145 cells assessed as growth inhibition after 48 hrs by SRB assay; type: functional, DU-145; how it was run: as §1
[4] = Cytotoxicity against human SKOV3 cells assessed as growth inhibition after 48 hrs by SRB assay; type: functional, SK-OV-3; how it was run: as §1
Leucine aminopeptidase [5] = biological target: T2, Leucine aminopeptidase (Sus scrofa, UniProt Q29571); test: Activity at porcine leucine aminopeptidase by HPLC analysis; type: ADME; settings: pig
T2 sequence (Q29571 whole entry): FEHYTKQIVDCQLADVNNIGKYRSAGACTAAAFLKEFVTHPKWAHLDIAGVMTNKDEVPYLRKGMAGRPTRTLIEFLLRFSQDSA
How it was run: (§3)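 Porcine kidney microsomal LAP; units defined with 24 mM L-leucine p-nitroanilide in 50 mM sodium phosphate pH 7.2 at 37 °C. Enzyme preincubated in the same buffer at 37 °C, then substrate added. Aliquots were quenched with acetonitrile on ice, centrifuged and run on C18 HPLC (acetonitrile/water, 0.05% TFA, 1.0 mL/min, 22 °C, diode-array UV). Cleavage % from the parent/prodrug peak-area ratio; amounts from calibration curves.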

Leucine aminopeptidase [6] = biological target: T2, Leucine aminopeptidase; test: Prodrug conversion assessed as porcine leucine aminopeptidase-mediated compound cleavage by HPLC analysis; type: ADME; settings: pig; how it was run: as §3
MDA-MB-231 [7] = test: Induction of tumor-specific vascular damage in luciferase expressing human MDA-MB-231 cells xenografted in SCID mouse assessed as reduction in light emission at 15 mg/kg at 24 hrs post dose by bioluminescence imaging assay (reference value: 24%); type: functional; settings: MDA-MB-231, 24 h
MDA-MB-231 [8] = test: Induction of tumor-specific vascular damage in luciferase expressing human MDA-MB-231 cells xenografted in SCID mouse assessed as reduction in light emission at 10 mg/kg at 4 hrs post dose by bioluminescence imaging assay (reference value: 22%); type: functional; settings: MDA-MB-231, 4 h
MDA-MB-231 [9] = test: Induction of tumor-specific vascular damage in luciferase expressing human MDA-MB-231 cells xenografted in SCID mouse assessed as reduction in light emission at 10 mg/kg at 24 hrs post dose by bioluminescence imaging assay (reference value: 24%); type: functional; settings: MDA-MB-231, 24 h
MDA-MB-231 [10] = test: Induction of tumor-specific vascular damage in luciferase expressing human MDA-MB-231 cells xenografted in SCID mouse assessed as reduction in light emission at 15 mg/kg at 4 hrs post dose by bioluminescence imaging assay (reference value: 22%); type: functional; settings: MDA-MB-231, 4 h
Tubulin = Tubulin (Bos taurus, UniProt Q6B856+Q862L2+Q862F3); test: Inhibition of bovine brain tubulin polymerization preincubated for 15 mins by spectrophotometric analysis
How it was run: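 Purified bovine brain tubulin, 1.0 mg/mL (10 μM), in 0.8 M monosodium glutamate pH 6.6 with 4% DMSO and varied compound. Temperature jumped from 0 to 30 °C; turbidity at 350 nm followed for 20 min.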

Tubulin (Bos taurus) [11] = biological target: T1, Tubulin (Bos taurus); test: Displacement of [3H]colchicine from bovine brain tubulin at 5 uM after 10 mins by scintillation counting analysis; how it was run: as §2
NCI-H460 [12] = test: Cytotoxicity against human NCI-H460 cells assessed as growth inhibition using compound dissolved in water after 48 hrs by SRB assay; type: functional; settings: NCI-H460, 48 h; how it was run: as §1
[13] = Cytotoxicity against human DU145 cells assessed as growth inhibition using compound dissolved in water after 48 hrs by SRB assay; type: functional; settings: DU-145, 48 h; how it was run: as §1
[14] = Cytotoxicity against human SKOV3 cells assessed as growth inhibition using compound dissolved in water after 48 hrs by SRB assay; type: functional; settings: SK-OV-3, 48 h; how it was run: as §1
NCI-H460 [15] = test: Cytotoxicity against human NCI-H460 cells assessed as growth inhibition using compound dissolved in DMSO after 48 hrs by SRB assay; type: functional; settings: NCI-H460, 48 h; how it was run: as §1
[16] = Cytotoxicity against human SKOV3 cells assessed as growth inhibition using compound dissolved in DMSO after 48 hrs by SRB assay; type: functional; settings: SK-OV-3, 48 h; how it was run: as §1
[17] = Cytotoxicity against human DU145 cells assessed as growth inhibition using compound dissolved in DMSO after 48 hrs by SRB assay; type: functional; settings: DU-145, 48 h; how it was run: as §1
[18] = Retention time of the compound by HPLC analysis; type: physicochemical
How it was run: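 Reversed-phase C18 HPLC (4.6 × 150 mm, 5 μm) at 25 °C with diode-array detection at 190–400 nm. Acetonitrile against water or 0.1% TFA/water. Gradient 10% to 100% acetonitrile over 40 min, or in method C 10% acetonitrile for 5 min then to 100% over 5–25 min, at 1.0 mL/min.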

In the case of `COc1ccc(/C=C\c2cc(OC)c(OC)c(OC)c2)cc1O` [COMBRETASTATIN A4], the GI50 (NCI-H460 [1]; Homo sapiens, NCI-H460, 48 h) is reported as 0.005 µM, the inhibition (Tubulin (Bos taurus) [2]) is reported as 84% and the GI50 ([3]; Homo sapiens, DU-145, 48 h) is reported as 0.00602 µM. The GI50 ([4]; Homo sapiens, SK-OV-3, 48 h) was 0.00506 µM.
Work on `COc1ccc(/C=C\c2cc(OC)c(OC)c(OC)c2)c(NC(=O)[C@@H](N)CO)c1.Cl` yielded a GI50 (NCI-H460 [1]) of 0.0317 µM, a GI50 [3] of 0.0484 µM and a GI50 [4] of 0.0516 µM. For the same molecule, the Activity (Leucine aminopeptidase [5]) was 1.2 µM/min and the Drug metabolism (Leucine aminopeptidase [6]) was 62%.
`COc1ccc2c(c1NC(=O)CN)CCC=C2c1cc(OC)c(OC)c(OC)c1.Cl` gave a GI50 (NCI-H460 [1]) of 0.042 µM, an inhibition in vivo at 15 mg/kg (MDA-MB-231 [7]) of 90% and an inhibition in vivo at 10 mg/kg (MDA-MB-231 [8]) of 70%. The GI50 [3] was 0.0585 µM, the GI50 [4] was 0.0485 µM and the Activity (Leucine aminopeptidase [5]) was 15.5 µM/min. It also gave a Drug metabolism (Leucine aminopeptidase [6]) of 100%, an inhibition in vivo at 10 mg/kg (MDA-MB-231 [9]) of 55% and an inhibition in vivo at 15 mg/kg (MDA-MB-231 [10]) of 97%.
For `COc1ccc(/C=C\c2cc(OC)c(OC)c(OC)c2)cc1N`, the GI50 (NCI-H460 [1]; Homo sapiens, NCI-H460, 48 h) was 0.00449 µM, the GI50 ([3]; Homo sapiens, DU-145, 48 h) was 0.0033 µM and the GI50 ([4]; Homo sapiens, SK-OV-3, 48 h) was 0.00445 µM.
`COc1ccc(/C=C\c2cc(OC)c(OC)c(OC)c2)c(NC(=O)[C@@H](N)CO)c1NC(=O)[C@@H](N)CO.Cl.Cl` showed a GI50 (NCI-H460 [1]) greater than 86.6 µM, a GI50 [3] greater than 86.6 µM and a GI50 [4] greater than 86.6 µM. For the same molecule, the Drug metabolism (Leucine aminopeptidase [6]) was “metabolite_notdetected”.
Molecule `COc1ccc(/C=C\c2cc(OC)c(OC)c(OC)c2)cc1NC(=O)[C@@H](N)CO.Cl` has a GI50 (NCI-H460 [1]) of 0.00387 µM, a GI50 [3] of 0.00334 µM and an IC50 (Tubulin) of 13 µM. The GI50 [4] was 0.00396 µM and the Drug metabolism (Leucine aminopeptidase [6]) was 95%.
Molecule `COc1ccc2c(c1NC(=O)[C@@H](N)CO)CCC=C2c1cc(OC)c(OC)c(OC)c1` has a GI50 (NCI-H460 [1]; Homo sapiens, NCI-H460, 48 h) of 31.1 µM, a GI50 ([3]; Homo sapiens, DU-145, 48 h) of 40.6 µM and a GI50 ([4]; Homo sapiens, SK-OV-3, 48 h) of 13.7 µM.
In the case of `COc1ccc(/C=C\c2cc(OC)c(OC)c(OC)c2)c(NC(=O)CN)c1`, the GI50 (NCI-H460 [1]; Homo sapiens, NCI-H460, 48 h) is reported as 0.0532 µM, the GI50 ([3]; Homo sapiens, DU-145, 48 h) is reported as 0.0436 µM and the GI50 ([4]; Homo sapiens, SK-OV-3, 48 h) is reported as 0.0323 µM.
`COc1ccc2c(c1N)CCCC=C2c1cc(OC)c(OC)c(OC)c1` gave a GI50 (NCI-H460 [1]; Homo sapiens, NCI-H460, 48 h) of 0.00185 µM, a GI50 ([3]; Homo sapiens, DU-145, 48 h) of 0.00226 µM and an IC50 (Tubulin) of 1.3 µM. For the same molecule, the GI50 ([4]; Homo sapiens, SK-OV-3, 48 h) was 0.000137 µM and the inhibition (Tubulin (Bos taurus) [11]) was 82%.
With `COc1ccc(/C=C/c2cc(OC)c(OC)c(OC)c2)c(NC(=O)CN)c1.Cl` the GI50 (NCI-H460 [12]) was 0.38 µM, the GI50 [13] was 0.674 µM and the Drug metabolism (Leucine aminopeptidase [6]) was 100%. For the same molecule, the GI50 [14] was 0.426 µM, the GI50 (NCI-H460 [15]) was 0.418 µM and the GI50 [16] was 0.427 µM. For the same molecule, the GI50 [17] was 0.63 µM.
With `COc1ccc2c(c1NC(=O)[C@@H](N)CO)CCCC=C2c1cc(OC)c(OC)c(OC)c1` the GI50 (NCI-H460 [1]; Homo sapiens, NCI-H460, 48 h) was 45.9 µM, the GI50 ([3]; Homo sapiens, DU-145, 48 h) was greater than 81.3 µM and the GI50 ([4]; Homo sapiens, SK-OV-3, 48 h) was 44.9 µM.
In the case of `COc1ccc2c(c1NC(=O)CN)CCCC=C2c1cc(OC)c(OC)c(OC)c1`, the GI50 (NCI-H460 [1]; Homo sapiens, NCI-H460, 48 h) is reported as 0.566 µM, the GI50 ([3]; Homo sapiens, DU-145, 48 h) is reported as 0.507 µM and the GI50 ([4]; Homo sapiens, SK-OV-3, 48 h) is reported as 0.195 µM.
In the case of `COc1ccc(/C=C\c2cc(OC)c(OC)c(OC)c2)c(N)c1`, the Retention_time [18] is reported as 31.29 min, the GI50 (NCI-H460 [1]; Homo sapiens, NCI-H460, 48 h) is reported as 0.0401 µM and the GI50 ([3]; Homo sapiens, DU-145, 48 h) is reported as 0.0331 µM. It also gave an IC50 (Tubulin) of 1.1 µM and a GI50 [4] of 0.0266 µM.
For `COc1ccc(/C=C\c2cc(OC)c(OC)c(OC)c2)c(NC(=O)CN)c1.Cl`, the GI50 (NCI-H460 [1]) was 0.0292 µM, the GI50 [3] was 0.0447 µM and the GI50 [4] was 0.0485 µM. For the same molecule, the Activity (Leucine aminopeptidase [5]) was 180 µM/min and the Drug metabolism (Leucine aminopeptidase [6]) was 100%.
